A short description of test [1]: Affinity study of 5i towards Fe^3+ in metal pool. The format is physicochemical. The note with it: Zn^2+, Cu^2+, Ca^2+, Mg^2+, Na^+ and K^+ and 5i, 100 μM each.
The nature of test [2]: Metal chelation study, selectivity towards essential metals. The test is classed as physicochemical. The note with it: UV spectra. The method, boiled down: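 KCl, NaCl, CaSO4 or […] solutions are mixed with test compound at 100 μM each ligand and metal, incubated at 37 °C for 30 min, and scanned by UV from 200 to 600 nm, with compound-alone spectra taken in water. For the affinity check, Fe3+, Zn2+, Cu2+, Ca2+, Mg2+, Na+ and K+ are mixed at equal concentrations with test compound at 100 μM.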

Test [3] is described as follows: Metal chelation study by UV spectrophotometer. The note with it: for chelation of Al^3+ (in words): UV spectra 200 to 600 nm. The format is physicochemical. Summed up:
(§1)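 UV spectra from 200 to 600 nm at 37 °C. Test compound and metal salt (FeCl3, CuCl2, ZnSO4·H2O or AlCl3·6H2O) are combined at 100 μM each and incubated at 37 °C for 30 min. Compound-alone spectra use water in place of metal. Read-outs are % change in absorbance, (+) for decrease and (−) for increase, plus band shift.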

The target of test [4] is AChE from electric eel (EeAChE) (Electrophorus electricus, UniProt O42275). The experiment in a line: In vitro AChE inhibition, modified Ellman's method. The format is biochemical. The note with it: for IC50: EeAChE IC50 ± SEM, mean of three independent experiments; for inhibition at 156 µM / inhibition at 312 µM / inhibition at 625 µM / inhibition at 1250 µM / inhibition at 2500 µM / inhibition at 5000 µM / inhibition at 10000 µM: read-out: % of AChE inhibition.

A short description of test [5]: Metal chelation study by UV spectrophotometer. The test is classed as physicochemical. As to conditions: for chelation of Fe^3+ (in words): UV spectra 200 to 600 nm. Summed up:
as §1

A short description of test [6]: Stoichiometric study of Fe^3+–5i complex. The format is physicochemical. As to conditions: Fe^3+ 0–100 μM, 5i 100 μM; at 239 nm and 327 nm as printed. The method, boiled down: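 UV titration at 37 °C: 100 μM test compound in a cuvette receives 20 μL aliquots of 1 mM FeCl3, raising Fe3+ in 10 μM steps to a final 10–100 μM. Spectra are recorded after each addition. A Job's plot is built from band absorbances, and the mole fraction is obtained by extrapolation.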

Test [7] is described as follows: Antioxidant assay, ORAC-FL method. As to conditions: compound and Trolox at 8 μM, 37 °C, three independent experiments. Summed up: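 ORAC-FL in 75 mM phosphate buffer, 200 μL total: test compound, Trolox (both 8 μM) or buffer blank with 150 nM fluorescein solution, kept dark at 37 °C for 30 min. Then 12 mM AAPH solution is added and fluorescence (ex 485/em 535 nm) read every 1 min for 15 min. Net AUC vs blank is expressed as Trolox equivalents (Trolox = 1). Triplicates; three independent experiments, mean ± SEM.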

Several values for one entry are separate records, joined by “and”; a condition that tells them apart may be missing. Equal entries are not always repeated.

Chain of AChE from electric eel (EeAChE) (O42275 24-633): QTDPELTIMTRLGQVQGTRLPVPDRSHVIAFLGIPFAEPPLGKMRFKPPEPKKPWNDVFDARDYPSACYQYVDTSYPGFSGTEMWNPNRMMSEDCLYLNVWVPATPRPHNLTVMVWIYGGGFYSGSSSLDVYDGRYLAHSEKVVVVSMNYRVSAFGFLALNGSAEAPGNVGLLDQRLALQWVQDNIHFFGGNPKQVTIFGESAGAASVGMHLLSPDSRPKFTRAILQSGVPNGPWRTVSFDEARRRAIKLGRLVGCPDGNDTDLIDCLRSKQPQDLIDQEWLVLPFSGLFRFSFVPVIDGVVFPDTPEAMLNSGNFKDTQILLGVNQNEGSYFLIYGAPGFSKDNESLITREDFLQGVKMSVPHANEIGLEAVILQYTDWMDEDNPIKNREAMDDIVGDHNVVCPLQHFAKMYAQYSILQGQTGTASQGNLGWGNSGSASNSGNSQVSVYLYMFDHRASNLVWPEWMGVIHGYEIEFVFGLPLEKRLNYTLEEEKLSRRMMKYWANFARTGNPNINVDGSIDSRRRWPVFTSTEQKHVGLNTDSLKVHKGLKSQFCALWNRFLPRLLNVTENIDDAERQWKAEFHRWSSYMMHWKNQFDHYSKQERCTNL

Take `Cc1ncc(COCc2cn(Cc3cc(F)cc(F)c3)nn2)c(CO)c1O` [Compound 5i, 5-(((1-(3,5-Difluorobenzyl)-1H-1,2,3-triazol-4-yl)methoxy)methyl)-4-(hydroxymethyl)-2-methylpyridin-3-ol]: the “affinity towards Fe^3+ in the metal pool (in words)” value in test [1] is reported as “showed affinity towards Fe^3+ in the metal pool”. For the same molecule, the “chelation of Ca^2+, Mg^2+, Na^+ and K^+ (in words)” value in test [2] was “did not chelate these metal ions at all”. Moreover, the “chelation of Al^3+ (in words)” value in test [3] is on record as “chelated”. Also, the “increase in absorbance with Al^3+” value in test [3] (at 292 nm) was 104%. Also, the “bathochromic shift with Al^3+” value in test [3] (band at 292 nm) is listed as 4 nm. Also, in test [4], it took 1560 µM to reach half-maximal inhibition (IC50); the inhibition (in general, the percentage by which the read-out fell short of the control) at 156 µM was 15%; the inhibition at 312 µM stood at 26.6%; the inhibition at 625 µM came to 35.4%. For the same molecule, in test [4], the inhibition at 1250 µM was determined as 43%, the inhibition at 2500 µM came to 61.4%, the inhibition at 5000 µM was determined as 66.8% and the inhibition at 10000 µM was 77.9%. In addition, the “chelation of Fe^3+ (in words)” value in test [5] was “chelated”. The “bathochromic shift with Fe^3+” value in test [5] (band at 292 nm) is given as “about 3 nm”. Besides, the “mole fraction from Job's plot” value in test [6] worked out at 0.5. The “ORAC index ± SEM” value in test [7] is 1.21 ± 0.28 Trolox equivalents and 1.2138 Trolox equivalents.
Take `Cc1cccc(Cn2cc(COCc3cnc(C)c(O)c3CO)nn2)c1` [Compound 5c, 4-(Hydroxymethyl)-2-methyl-5-(((1-(3-methylbenzyl)-1H-1,2,3-triazol-4-yl)methoxy)methyl)pyridin-3-ol]: in test [3], the “chelation of Al^3+ (in words)” value was “chelated”. Moreover, in test [4], the IC50 (as a rule, the concentration needed to halve the response being measured) stood at 1380 µM; the inhibition at 156 µM was determined as 22.5%; the inhibition at 312 µM turned out to be 26.9%; the inhibition at 625 µM was determined as 39.1%. In test [4], the inhibition at 1250 µM worked out at 53.8%, the inhibition at 2500 µM is 64.1%, the inhibition at 5000 µM came out at 73.4% and the inhibition at 10000 µM is 81.9%. Moreover, the “chelation of Fe^3+ (in words)” value in test [5] was “chelated”. Besides, the “ORAC index ± SEM” value in test [7] was determined as 2.0164 Trolox equivalents.
